High-throughput results from PubChem BioAssay.
This excerpt belongs to a sample that is enriched for hits.
T cruzi growth-1: blocks T. cruzi growth in NIH3T3 culture. T. cruzi beta-gal in NIH3T3, GalScreen luminescence, 90 h. inhibition, % at 8.34 µM. 77,000 tested, 5.9% active;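 active = mean inhibition above about 93%, with at least 55% of replicates each passing it, limit read from the data, passing the limit was not always enough; inconclusive = only one of those two conditions holds; inactive = neither condition holds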
GASC1 inh: inhibitors of human demethylase GASC-1 KDM4C. inhibition, % at 12.5 µM. Q9H3R0. GST-KDM4C 2-372, H3K9me3 peptide, LANCE TR-FRET. 96,000 tested, 0.15% active;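 active = mean replicate inhibition above about 25%, with at least 55% of replicates also reaching it, limit read from the data, passing the limit was not always enough; inconclusive = only one of those two conditions met; inactive = neither condition met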
Target sequence (Q9H3R0 2-372 limits assumed): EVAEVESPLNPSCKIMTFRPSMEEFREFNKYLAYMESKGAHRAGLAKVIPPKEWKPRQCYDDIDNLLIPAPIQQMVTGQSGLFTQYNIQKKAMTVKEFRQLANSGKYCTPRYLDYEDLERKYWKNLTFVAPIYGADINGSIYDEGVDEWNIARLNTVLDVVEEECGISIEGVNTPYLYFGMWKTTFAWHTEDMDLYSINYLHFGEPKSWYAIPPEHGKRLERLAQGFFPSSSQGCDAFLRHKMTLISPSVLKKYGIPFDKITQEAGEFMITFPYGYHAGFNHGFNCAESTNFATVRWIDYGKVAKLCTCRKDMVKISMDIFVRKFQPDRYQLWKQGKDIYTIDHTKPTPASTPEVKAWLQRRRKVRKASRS
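material = GST-tagged GASC-1 (JMJD2C) catalytic fragment, aa 2-372 | amount = enzyme final amount 10 nM | medium = HEPES buffer, pH 7.5, plus ascorbate | also added = H3K9me3 peptide substrate, Fe(II), 2-oxoglutarate | dosing = single dose | times = 30 min demethylation and 1 h detection at room temperature | detection = LANCE TR-FRET | read-out basis = Fall in 671/618 emission ratio as inhibition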
IDH1 R132H inh: IDH1 R132H (human) inhibition; inhibition, % at 10 µM; AID 624101; 70,000 tested, 0.18% active; IDH1 R132H reductase, diaphorase/resazurin fluorescence, 60 min; in the data active = inhibition above about 34%; inconclusive = no clear call, values can overlap the other calls; inactive = below about 11%
T cruzi growth-2: inhibitors of T. cruzi proliferation; shares compounds with T cruzi growth-1; T. cruzi beta-gal in NIH3T3, GalScreen luminescence, 90 h; inhibition, % at 8.35 µM; 5,600 tested, 72% active; AID 651739;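 active = mean replicate inhibition above about 95% and at least 55% of replicates individually reaching it, limit read from the data; inconclusive = only one of the two criteria is met; inactive = neither criterion is met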
T cruzi growth-3: inhibitors of T. cruzi proliferation; AID 651740; shares compounds with T cruzi growth-1; 5,600 tested, 21% active; inhibition, % at 2.09 µM; T. cruzi beta-gal in NIH3T3, GalScreen luminescence, 90 h;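 active = mean inhibition above about 95%, with at least 55% of replicates also reaching it, limit read from the data; inconclusive = meets just one of the two conditions; inactive = meets neither condition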
3T3 cytotox: NIH/3T3 (mouse) viability loss; shares compounds with T cruzi growth-1; NIH/3T3 viability, CellTiter-Glo ATP luminescence, 90 h; cytotoxicity (signal decrease), % at 8.35 µM; 5,600 tested, 14% active; AID 651742;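 active = mean signal decrease across replicates above about 35% based on untreated-well scatter, with enough replicates individually passing, limit read from the data; inconclusive = no rule stated though some were filed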
NIH3T3 tox 2: cytotoxicity in mouse NIH/3T3 fibroblasts. shares compounds with T cruzi growth-1. NIH/3T3 viability, CellTiter-Glo ATP luminescence, 90 h. inhibition, % at 24.9 µM. 5,600 tested, 56% active;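 active = mean loss of cell viability signal at or above a set limit, and enough replicates individually reaching it; inconclusive = meets only the mean limit or only the replicate share; inactive = meets neither condition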
Large screens that a line does not name were inactive (follow-up assays come after a bar, where shown); ! = not active in a repeat.

C[C@H](CO)N1C[C@H](C)[C@H](CN(C)C(=O)Cc2cccnc2)Oc2ncc(-c3ccccc3)cc2C1=O	none (no result: IDH1 R132H inh)
COc1ccc(CN(C)C[C@H]2OCCCC[C@H](C)Oc3ccc(NC(=O)C4CCCCC4)cc3C(=O)N([C@@H](C)CO)C[C@H]2C)cc1	T cruzi growth-1 102 | T cruzi growth-2 inconclusive | T cruzi growth-3 inactive | 3T3 cytotox inactive | NIH3T3 tox 2 27
COc1ccc(NC(=O)N2CCCCN3[C@@H](CO)[C@@H](c4ccc(-c5ccccc5C)cc4)[C@@H]3C2)cc1	T cruzi growth-1 107.9 (no result: IDH1 R132H inh) | T cruzi growth-2 inactive | T cruzi growth-3 inactive | 3T3 cytotox 110.7 | NIH3T3 tox 2 101.8
NC(=O)c1ccccc1NC(=O)CCCN1C(=O)c2ccccc2C1=O	none (no result: T cruzi growth-1, GASC1 inh)
COc1ccc(-c2nnc(SCC(=O)Nc3cccc(C)c3C)o2)cc1	none (no result: T cruzi growth-1, GASC1 inh)
O=C(CSc1nnc(-c2ccco2)o1)c1ccc2c(c1)OCCO2	none (no result: T cruzi growth-1, GASC1 inh)
C[C@H]1CN([C@@H](C)CO)S(=O)(=O)c2ccc(C#Cc3ccccc3)cc2O[C@@H]1CN(C)C(=O)Nc1ccccc1	T cruzi growth-1 119 | T cruzi growth-2 102 | T cruzi growth-3 inactive | 3T3 cytotox inactive | NIH3T3 tox 2 40
C[C@@H]1CN([C@H](C)CO)C(=O)c2cccc(NS(=O)(=O)c3cn(C)cn3)c2O[C@H]1CN(C)CC1CCCCC1	T cruzi growth-1 102 (no result: IDH1 R132H inh) | T cruzi growth-2 inactive | T cruzi growth-3 inactive | 3T3 cytotox inactive | NIH3T3 tox 2 inactive
COc1ccc(CN(C)C[C@H]2Oc3ccc(NS(=O)(=O)c4ccc(C)cc4)cc3CC(=O)N([C@@H](C)CO)C[C@@H]2C)cc1	T cruzi growth-1 104 | T cruzi growth-2 110 | T cruzi growth-3 inactive | 3T3 cytotox inactive | NIH3T3 tox 2 inactive
Ic1cccc(CSc2nnc(-c3ccncc3)o2)c1	none (no result: T cruzi growth-1, GASC1 inh)
C[C@H](CO)N1C[C@H](C)[C@H](CN(C)C(=O)Nc2ccc3c(c2)OCO3)OCCCC[C@H](C)Oc2ccc(NC(=O)C3CCCCC3)cc2C1=O	T cruzi growth-1 97 (no result: IDH1 R132H inh) | T cruzi growth-2 109 | T cruzi growth-3 inactive | 3T3 cytotox inactive | NIH3T3 tox 2 inactive
CCCNC(=O)N(C)C[C@H]1Oc2cc(C#CCN(C)C)ccc2S(=O)(=O)N([C@@H](C)CO)C[C@@H]1C	T cruzi growth-1 inconclusive | T cruzi growth-2 inactive | T cruzi growth-3 inactive | 3T3 cytotox inactive | NIH3T3 tox 2 inactive
COC(=O)CNC(=O)c1cc2cc(Cl)ccc2oc1=O	none (no result: T cruzi growth-1, GASC1 inh)
CCn1c(SCC(=O)Nc2ccc(F)c(Cl)c2)nnc1-c1ccc(C(C)(C)C)cc1	none (no result: T cruzi growth-1, GASC1 inh)
COc1ccc(OC)c(NC(=O)COc2ccc3c(=O)c(-c4ccc(OC)c(OC)c4)c(C(F)(F)F)oc3c2)c1	none (no result: T cruzi growth-1, GASC1 inh)
COC(=O)c1cccc(NC(=O)CSc2nc3cc4ccccc4cc3[nH]2)c1	none (no result: T cruzi growth-1, GASC1 inh)
CC(C)COC(=O)N(C)C[C@@H]1OCc2cnnn2CCCC(=O)N([C@H](C)CO)C[C@H]1C	T cruzi growth-1 101! (no result: IDH1 R132H inh) | T cruzi growth-2 inactive | T cruzi growth-3 inactive | 3T3 cytotox inactive | NIH3T3 tox 2 inactive
O=C(C[C@@H]1CC[C@@H]2[C@H](COC[C@@H](O)CN2Cc2ccc3c(c2)OCO3)O1)N1CCOCC1	none (no result: IDH1 R132H inh)
OC[C@@H]1[C@@H](c2ccc(C#Cc3cccnc3)cc2)[C@@H]2CN(Cc3ccccc3F)CCCCN12	T cruzi growth-1 112 (no result: IDH1 R132H inh) | T cruzi growth-2 103 | T cruzi growth-3 98 | 3T3 cytotox 36 | NIH3T3 tox 2 104
C[C@@H]1CN([C@@H](C)CO)C(=O)c2cccc(NS(=O)(=O)c3cn(C)cn3)c2O[C@@H]1CN(C)CC1CCCCC1	none (no result: IDH1 R132H inh)
O=C(CSc1nc2cc(Cl)ccc2o1)c1cccc([N+](=O)[O-])c1	none (no result: T cruzi growth-1, GASC1 inh)
C[C@H](CO)N1C[C@H](C)[C@H](CN(C)S(=O)(=O)c2ccc(C#N)cc2)Oc2ncc(-c3cccc(C(F)(F)F)c3)cc2C1=O	none
CCCCN1C(=O)C(O)(CC(=O)c2ccco2)c2ccccc21 (stereo unspecified)	none (no result: T cruzi growth-1, GASC1 inh)
Cc1ccc(F)cc1NC(=O)CCCSc1nc(-c2ccco2)cc(C(F)(F)F)n1	none (no result: T cruzi growth-1, GASC1 inh)
COC(=O)c1ccccc1NC(=O)CSc1nc2c(c(C(F)(F)F)n1)CCCC2	none (no result: T cruzi growth-1, GASC1 inh)
